What was measured:
[1] = system: Human immunodeficiency virus 2; test: Antiviral activity against HIV-2 ROD infected in human C8166 cells assessed as protection against viral cytopathogenicity after 3 days by measuring syncytia under inverted microscope; assay type: functional, organism-based; details: Human immunodeficiency virus 2, ISOLATE ROD, C8166, 72 h
Procedure, shortened: (§1)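 C8166 cells at 4 × 10⁵/mL infected at M.O.I. 0.06 in the presence of serial compound concentrations, with AZT and GW678248 as drug controls. After 3 days of culture, syncytia (multinucleated giant cells) counted under an inverted microscope. EC₅₀ is the concentration blocking syncytium formation by 50%.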

[2] = Selectivity index, ratio of CC50 for human C8166 cells to EC50 for HIV1 3B infected in human C8166 cells; assay type: toxicity, cell-based; details: HIV-1 3B infected C8166 cells, read-out: Ratio CC50/EC50
Procedure, shortened: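 Calculated as CC₅₀ (MTT viability of uninfected C8166 cells) divided by EC₅₀ against HIV-1 IIIB (syncytium scoring in C8166 cells, M.O.I. 0.06, 3 days).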

[3] = system: Human immunodeficiency virus 1; test: Antiviral activity against HIV1 A17 expressing reverse transcriptase K103N/Y181C double mutant infected in human C8166 cells assessed as protection against virus-induced cytopathogenicity after 3 days by measuring syncytia under inverted microscope; assay type: functional, organism-based; details: Human immunodeficiency virus 1, A17, C8166, 72 h
Procedure, shortened: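 C8166 cells (4 × 10⁵/mL) infected with HIV-1 A17 at MOI 0.06 in the presence of various compound concentrations. AZT and GW678248 served as drug controls. After 3 days of culture, syncytia (multinucleated giant cells) were scored under an inverted microscope. EC₅₀ was calculated as the concentration blocking syncytium formation by 50%.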

[4] = Cytotoxicity against human C8166 cells by MTT colorimetric assay; assay type: cell-based
Procedure, shortened: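 Uninfected C8166 cells exposed to compounds; viability read by MTT colorimetric assay at absorbance 570/630 nm. CC₅₀ is the concentration reducing viability by 50%.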

[5] = system: Human immunodeficiency virus 1; test: Antiviral activity against wild-type HIV1 3B infected in human C8166 cells assessed as protection against virus-induced cytopathogenicity after 3 days by measuring syncytia under inverted microscope; assay type: functional, organism-based; details: Human immunodeficiency virus 1, 3B, C8166, 72 h; procedure, shortened: as §1

SMILES	EC50 [1] [µM]	selectivity ratio [2]	EC50 [3] [µM]	CC50 [4] [µM]	EC50 [5] [nM]
Cc1ccc(C)c(C(=O)c2c(OCC(=O)Nc3ccc(S(N)(=O)=O)cc3C)ccc3ccccc23)c1	30.3	4090	7.6	47.5	11.6
Cc1ccc(C(=O)c2c(OCC(=O)Nc3ccc(S(N)(=O)=O)cc3C)ccc3cc(Br)ccc23)c(C)c1	–	2.6	33.1	61.4	23600
Cc1cc(S(N)(=O)=O)ccc1NC(=O)COc1ccc2ccccc2c1C(=O)c1cc(Cl)cc(C#N)c1	23.6	10300	2.1	49.4	4.8
Cc1cc(S(N)(=O)=O)ccc1NC(=O)COc1ccc(Cl)cc1C(=O)c1cc(Cl)cc(C#N)c1	2.1	> 563000	0.0014	> 387	–
Cc1cn([C@H]2C[C@H](N=[N+]=[N-])[C@@H](CO)O2)c(=O)[nH]c1=O [ZIDOVUDINE]	0.039	422000	0.023	5400	–
Cc1cc(S(N)(=O)=O)ccc1NC(=O)COc1ccc2cc(Br)ccc2c1C(=O)c1cccc(F)c1	6	2.7	9.7	24.5	9170
Cc1cc(C)cc(C(=O)c2c(OCC(=O)Nc3ccc(S(N)(=O)=O)cc3C)ccc3ccccc23)c1	45.4	5040	8.4	39.1	7.8
Cc1ccc(C(=O)c2c(OCC(=O)Nc3ccc(S(N)(=O)=O)cc3C)ccc3ccccc23)cc1C	–	54.2	12.3	33	609
Cc1cc(C)cc(C(=O)c2c(OCC(=O)Nc3ccc(S(N)(=O)=O)cc3C)ccc3cc(Br)ccc23)c1	29.8	7	7.8	31	4420
Cc1ccc(C)c(C(=O)c2c(OCC(=O)Nc3ccc(S(N)(=O)=O)cc3C)ccc3cc(Br)ccc23)c1	–	5.3	20.7	14	2640
Cc1cc(S(N)(=O)=O)ccc1NC(=O)COc1ccc2cc(Br)ccc2c1C(=O)c1cccc(Cl)c1	–	4.1	3.9	6.8	1670
Cc1cc(S(N)(=O)=O)ccc1NC(=O)COc1ccc2cc(C#N)ccc2c1C(=O)c1cccc(Cl)c1	–	> 183	20.6	> 374	2050
Cc1cccc(C(=O)c2c(OCC(=O)Nc3ccc(S(N)(=O)=O)cc3C)ccc3cc(C#N)ccc23)c1	–	19.2	10.4	15.2	791
Cc1cc(S(N)(=O)=O)ccc1NC(=O)COc1ccc2ccccc2c1C(=O)c1cccc(Cl)c1	34.5	1110	9.5	37.4	33.8
Cc1cc(S(N)(=O)=O)ccc1NC(=O)COc1ccc2cc(Br)ccc2c1C(=O)c1cc(Cl)cc(Br)c1	11.1	3.8	10.2	28.5	7570
Cc1ccc(C(=O)c2c(OCC(=O)Nc3ccc(S(N)(=O)=O)cc3C)ccc3cc(Br)ccc23)cc1C	–	2.7	28.2	85.2	31900
Cc1cc(C)cc(C(=O)c2c(OCC(=O)Nc3ccc(S(N)(=O)=O)cc3C)ccc3cc(C#N)ccc23)c1	–	72	16.3	128	1780
Cc1cc(S(N)(=O)=O)ccc1NC(=O)COc1ccc2ccccc2c1C(=O)c1cc(Cl)cc(Br)c1	–	1350	7.5	36.6	27.1
Cc1ccc(C(=O)c2c(OCC(=O)Nc3ccc(S(N)(=O)=O)cc3C)ccc3cc(C#N)ccc23)cc1C	–	> 4.4	97.3	> 379	86300
Cc1cc(S(N)(=O)=O)ccc1NC(=O)COc1ccc2ccccc2c1C(=O)c1ccccc1	–	642	9.6	33.8	52.7
Cc1cc(S(N)(=O)=O)ccc1NC(=O)COc1ccc2cc(Br)ccc2c1C(=O)c1ccccc1	27.7	6.3	25.8	29.2	4610
Cc1cccc(C(=O)c2c(OCC(=O)Nc3ccc(S(N)(=O)=O)cc3C)ccc3cc(Br)ccc23)c1	–	2.9	3.4	6.8	2300
Cc1cccc(C(=O)c2c(OCC(=O)Nc3ccc(S(N)(=O)=O)cc3C)ccc3ccccc23)c1	28.3	2990	2.4	40.4	13.5
Cc1ccc(C(=O)c2c(OCC(=O)Nc3ccc(S(N)(=O)=O)cc3C)ccc3ccccc23)c(C)c1	–	183	7.9	25.5	139
